ChEMBL document CHEMBL4825662 (J Med Chem, 2021)
Converted amounts (≈) assume the structure as drawn.

Experiments:
[1] = Intrinsic clearance in Sprague-Dawley rat liver microsomes preincubated followed by NADPH addition and measured up to 45 mins by LC-MS/MS analysis; format: ADME, Microsome
[2] = Intrinsic clearance in Beagle dog liver microsomes preincubated followed by NADPH addition and measured up to 45 mins by LC-MS/MS analysis; format: ADME, Canis lupus familiaris, Microsome
[3] = Intrinsic clearance in human liver microsomes preincubated followed by NADPH addition and measured up to 45 mins by LC-MS/MS analysis; format: ADME, Microsome
[4] = Clearance in CD1 mouse at 1 mg/kg, iv measured after 0.083 to 24 hrs by UHPLC-TOF method; format: ADME, organism-based; conditions: in vivo, time 0.083-24 hrs
[5] = Volume of distribution at steady state in CD1 mouse at 1 mg/kg, iv measured after 0.083 to 24 hrs by UHPLC-TOF method; format: ADME, organism-based; conditions: in vivo, time 0.083-24 hrs, read-out: Vdss
Outline: (§1)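 Male CD-1 mice, acclimatized and individually housed, dosed IV and PO as amorphous-solid suspension. Terminal cardiac-puncture blood into heparinized tubes on wet ice, centrifuged at 4 °C within 15 min; plasma snap-frozen at −20 °C. IV arm sampled 2 min–24 h, oral arm 5 min–24 h. Plasma analysed by UHPLC-quadrupole-TOF MS.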

[6] = Apparent permeability across basolateral side to apical side in MDCK-MDR1 cells at 10 uM measured at 60 mins by LC-MS/MS analysis; format: ADME, cell-based, Canis lupus familiaris; conditions: dog
[7] = Half life in CD1 mouse at 10 mg/kg, po measured after 0.083 to 24 hrs by UHPLC-TOF method; format: ADME, organism-based; conditions: in vivo, time 0.083-24 hrs
[8] = Tmax in CD1 mouse at 10 mg/kg, po measured after 0.083 to 24 hrs by UHPLC-TOF method; format: ADME, organism-based; conditions: in vivo, time 0.083-24 hrs; outline: as §1
[9] = Cmax in CD1 mouse at 10 mg/kg, po measured after 0.083 to 24 hrs by UHPLC-TOF method; format: ADME, organism-based; design: route oral, time 0.083-24 hrs, dose 10 mg/kg; conditions: in vivo
[10] = Oral bioavailability in CD1 mouse at 10 mg/kg measured after 0.03 to 24 hrs by UHPLC-TOF method; format: ADME, organism-based; conditions: in vivo, time 0.03-24 hrs; outline: as §1
Fusion glycoprotein F0 = Fusion glycoprotein F0 (Human respiratory syncytial virus A (strain A2), UniProt P03420); assay: Inhibition of Respiratory syncytial virus fusion protein
Fusion glycoprotein F0, sequence (P03420 26-109 limits assumed): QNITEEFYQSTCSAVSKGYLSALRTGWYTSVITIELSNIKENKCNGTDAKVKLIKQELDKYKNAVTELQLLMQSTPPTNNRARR
Fusion glycoprotein F0, sequence (P03420 137-574 limits assumed): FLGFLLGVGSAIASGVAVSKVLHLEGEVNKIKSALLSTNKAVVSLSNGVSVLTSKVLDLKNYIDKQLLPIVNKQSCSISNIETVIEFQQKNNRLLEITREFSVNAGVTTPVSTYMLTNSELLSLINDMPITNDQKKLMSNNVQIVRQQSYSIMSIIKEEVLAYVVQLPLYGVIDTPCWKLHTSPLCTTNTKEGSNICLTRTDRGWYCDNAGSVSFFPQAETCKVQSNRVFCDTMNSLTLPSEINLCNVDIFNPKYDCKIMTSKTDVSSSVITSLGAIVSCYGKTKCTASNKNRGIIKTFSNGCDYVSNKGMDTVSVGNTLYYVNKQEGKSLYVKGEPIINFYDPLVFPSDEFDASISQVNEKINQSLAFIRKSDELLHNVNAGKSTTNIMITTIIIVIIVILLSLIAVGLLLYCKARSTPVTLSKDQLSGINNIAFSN
Outline: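 293T cells cotransfected with codon-optimized RSV A2 F plasmid and a GAL4-responsive luciferase reporter, mixed after 24 h with a second 293T population expressing GAL4-NF-κB transactivator. Threefold serial compound dilutions present during mixing; F-mediated fusion read as luciferase after 24 h. IC₅₀ averaged over at least two testing occasions.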

Human orthopneumovirus [11] = assay: Antiviral activity against Respiratory syncytial virus A2 by Plaque reduction assay; format: functional, organism-based
Outline: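 Vero cells were infected with RSV A2 for 48 h with compound at 0.01 nM to 100 μM. Plaques were detected by immunostaining. Values are the average of at least two testing occasions.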

Human orthopneumovirus [12] = assay: Antiviral activity against Respiratory syncytial virus A2 infected in African green monkey Vero cells by Plaque reduction assay; format: functional, organism-based
[13] = Cytotoxicity against African green monkey Vero cells by MTT assay; format: cell-based; conditions: chlorocebus sabaeus
Outline: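 Viability was assessed by MTT after culture with compound at 0.01 nM to 100 μM, run in parallel with plaque reduction assays. Values are the average of at least two testing occasions.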

[14] = Apparent permeability of compound in wild type MDCK at 10 uM incubated for 1 hr by LC-MS/MS assay; format: ADME, Canis lupus familiaris; conditions: dog
[15] = Protein binding in rat plasma assessed as unbound fraction at 5 uM by LC-MS/MS analysis based equilibrium dialysis method; format: ADME, cell-free
[16] = Protein binding in dog plasma assessed as unbound fraction at 5 uM by LC-MS/MS analysis based equilibrium dialysis method; format: ADME, cell-free, Canis lupus familiaris
[17] = Protein binding in human plasma assessed as unbound fraction at 5 uM by LC-MS/MS analysis based equilibrium dialysis method; format: ADME, cell-free
[18] = Kinetic solubility of compound in PBS at 200 uM at pH 7.4 by LC-MS/LC-UV analysis; format: physicochemical; conditions: read-out: Kinetic_solubility
Outline: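 Compound added from DMSO into PBS pH 7.4; precipitation measured across a range of concentrations.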

[19] = Half life in Sprague-Dawley rat liver microsomes preincubated followed by NADPH addition and measured up to 45 mins by LC-MS/MS analysis; format: ADME, Microsome
[20] = Half life in Beagle dog liver microsomes preincubated followed by NADPH addition and measured up to 45 mins by LC-MS/MS analysis
[21] = Half life in human liver microsomes preincubated followed by NADPH addition and measured up to 45 mins by LC-MS/MS analysis; format: ADME, Microsome
[22] = Thermodynamic solubility in PBS at 1 to 100 uM at pH 7.4 by HPLC-UV method; format: physicochemical; conditions: dose 1-100 µM, read-out: Therm_solubility
[23] = Apparent permeability across apical to basolateral side in MDCK-MDR1 cells at 10 uM measured at 60 mins by LC-MS/MS analysis; format: ADME, cell-based, Canis lupus familiaris; conditions: dog, mdck-mdr1, 1 h, 10 µM
[24] = Efflux ratio of apparent permeability in MDCK-MDR1 cells at 10 uM measured at 60 mins by LC-MS/MS analysis; format: ADME, cell-based, Canis lupus familiaris; conditions: dog, mdck-mdr1, 1 h, 10 µM
[25] = Intrinsic clearance in rat hepatocytes assessed per million cells at 3 uM measured up to 60 mins by LC-MS/MS analysis; format: ADME, cell-based, Hepatocyte; conditions: read-out: CLH
[26] = Cmax in Sprague-Dawley rat at 5 mg/kg, po administered via gavage measured after 0.02 to 24 hrs by tandem liquid chromatography/mass spectrometry; format: ADME, organism-based; design: route oral, dose 5 mg/kg, time upper 24 hrs, time lower 0.02 hrs; conditions: in vivo
Outline: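 Male Sprague–Dawley rats weighing 200–250 g, 3 per route, were used. The i.v. bolus was 1 mg/kg at 1 mg/mL in 40:60 dimethylacetamide/saline. Oral gavage doses were 5 or 10 mg/kg at 5 mg/mL in 1% methyl cellulose with 0.1% Tween 80. Heparinized blood was taken at 0.02–24 h (ten time points). Plasma was analyzed by LC-MS/MS after acetonitrile precipitation.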

[27] = Clearance in Sprague-Dawley rat at 1 mg/kg, iv administered […] measured after 0.02 to 24 hrs by tandem liquid chromatography/mass spectrometry; format: ADME, organism-based; conditions: in vivo, time 0.02-24 hrs
[28] = Volume of distribution at steady state in Sprague-Dawley rat at 1 mg/kg, iv administered […] measured after 0.02 to 24 hrs by tandem liquid chromatography/mass spectrometry; format: ADME, organism-based; conditions: in vivo, time 0.02-24 hrs, read-out: Vdss
Outline: (§2)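 Male Sprague–Dawley rats (200–250 g), 3 per route. IV bolus at 1 mg/kg, 1 mg/mL in 40:60 dimethylacetamide/saline; oral gavage at 5 or 10 mg/kg, 5 mg/mL in 1% methyl cellulose, 0.1% Tween 80 in water. Serial blood at 0.02–24 h (ten points) into heparin, spun at 4 °C, plasma frozen; acetonitrile protein precipitation, ESI LC-MS/MS with matrix curve and internal standards.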

[29] = Oral bioavailability in Sprague-Dawley rat at 10 mg/kg administered via gavage measured after 0.02 to 24 hrs by tandem liquid chromatography/mass spectrometry; format: ADME, organism-based; conditions: in vivo, time 0.02-24 hrs; outline: as §2
[30] = Cmax in CD1 mouse at 5 mg/kg, po measured after 0.03 to 24 hrs by UHPLC-TOF method; format: ADME, organism-based; design: route oral, time upper 24 hrs, time lower 0.03 hrs, dose 5 mg/kg; conditions: in vivo
[31] = Oral bioavailability in CD1 mouse at 5 mg/kg measured after 0.03 to 24 hrs by UHPLC-TOF method; format: ADME, organism-based; conditions: in vivo, time 0.03-24 hrs; outline: as §1
[32] = Drug metabolism in human liver microsomes assessed as metabolite M1 formation at 10 uM incubated for 60 mins by HPLC method; format: ADME, Microsome; conditions: 1 h
Outline: (§3)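 Compound at 10 μM was incubated with rat or human liver microsomes. Sites of metabolism were proposed from mass spectral fragmentation patterns.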

[33] = Drug metabolism in rat liver microsomes assessed as metabolite M1 formation at 10 uM incubated for 60 mins by HPLC method; format: ADME, Microsome; conditions: 1 h; outline: as §3

SMILES | Microsomal intrinsic clearance [1] | intrinsic clearance [2] | intrinsic clearance (CLint) [3] | EC50 (Human orthopneumovirus [12]) | Papp at 1 h, 10 µM [14] | fraction unbound at 5 µM [15] | fraction unbound at 5 µM [16] | fraction unbound at 5 µM [17] | solubility kinetic at 200 µM [18] | half-life [19] | half-life [20] | half-life [21] | solubility thermodynamic [22] | Cmax [26] | clearance [27] | Vd [28] | bioavailability [29] | clearance [4] | Vd [5] | CC50 [13] | further results
CC(C)CCn1c(CN2C(=O)C3(CC3)c3cccnc32)nc2cc(CN)ccc21 | 328 µL/min | 71.3 µL/min | 177 µL/min | – | – | – | – | – | – | – | – | – | – | – | – | – | – | 81.1 mL/min/kg | 4.5 L/kg | – | Papp B→A at 1 h, 10 µM [6]: 0.1 ×10⁻⁶ cm/s; half-life [7]: 1 h; Tmax [8]: 2 h; Cmax [9]: 200 ng/mL; bioavailability [10]: 18.1%; IC50 (Fusion glycoprotein F0): 0.9 nM; EC50 (Human orthopneumovirus [11]): 4.1 nM
CC(C)CCn1c(CN2C(=O)C3(CC3)c3cc(F)ccc32)nc2cc(CN)ccc21 | < 29 µL/min | < 29 µL/min | 344 µL/min | 4.2 nM | 7.3 ×10⁻⁶ cm/s | 0.19 | 0.15 | 0.11 | – | – | – | – | – | – | – | – | – | – | – | 7600 nM | –
CC(C)CCn1c(CN2C(=O)C3(CCCC3)c3ccncc32)nc2cc(CN)ccc21 | < 31 µL/min | < 28 µL/min | 488 µL/min | 310 nM | 11 ×10⁻⁶ cm/s | 0.24 | 0.14 | 0.17 | 160 µM (≈ 66.8 µg/mL) | > 1.48 h | > 1.67 h | 6 min | – | – | – | – | – | – | – | 23100 nM | –

Continued, in another order:

Microsomal intrinsic clearance [1] | intrinsic clearance [2] | intrinsic clearance (CLint) [3] | EC50 (Human orthopneumovirus [12]) | Papp at 1 h, 10 µM [14] | fraction unbound at 5 µM [15] | fraction unbound at 5 µM [16] | fraction unbound at 5 µM [17] | solubility kinetic at 200 µM [18] | half-life [19] | half-life [20] | half-life [21] | solubility thermodynamic [22] | Cmax [26] | clearance [27] | Vd [28] | bioavailability [29] | SMILES | clearance [4] | Vd [5] | CC50 [13] | further results
45 µL/min | 6.23 µL/min | 50.7 µL/min | 0.8 nM | – | 0.333 | 0.151 | 0.184 | – | – | – | – | 176 µM (≈ 71.7 µg/mL) | 44.2 ng/mL | 174 mL/min/kg | 54.3 L/kg | 25% | CC(C)CCn1c(CN2C(=O)C3(CC3)c3ccc(F)cc32)nc2cc(CN)ccc21 | – | – | 3000 nM | Papp [23]: 0.75 10^-6 cm/s; Ratio [24]: 88; hepatocyte CLint at 3 µM [25]: 43.1 µL/min/1e6 cells
< 19 µL/min | < 28 µL/min | 592 µL/min | 31 nM | 12 ×10⁻⁶ cm/s | 0.1 | 0.1 | 0.07 | 155 µM (≈ 60.2 µg/mL) | > 1.58 h | > 1.67 h | 5 min | 155 µM (≈ 60.2 µg/mL) | 6 ng/mL | 98 mL/min/kg | 34 L/kg | 4% | CC(C)CCn1c(CN2C(=O)C3(CC3)c3ccccc32)nc2cc(CN)ccc21 | 98 mL/min/kg | 34 L/kg | 15300 nM | Cmax [30]: 6 ng/mL; bioavailability [31]: 4%; Drug metabolism [32]: Metabolite_Detected; Drug metabolism [33]: Metabolite_Detected
